VIM-2 inhibitor: blocks Pseudomonas aeruginosa VIM-2 metallo-beta-lactamase. purified VIM-2, nitrocefin hydrolysis, epi-absorbance fluorescence. inhibition, % at 5.6 µM. 290,000 compounds, 0.89% hits;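 active = inhibition above the mean of all tested compounds plus 3 SD, cutoff set per screening run, cut at about 7.5% in these data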;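 also: red hydrolysis product quenches plate fluorescence so inhibitors raise well fluorescence; 0% = enzyme with DMSO and 100% = DMSO without enzyme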
PHOSPHO1 inh: PHOSPHO1 (human) inhibition | Q8TCT1 | recombinant PHOSPHO1, absorbance phosphatase assay | inhibition, % at 13.3 µM | 290,000 compounds, 1.1% hits; in the data active = inhibition above about 60%
Target sequence (Q8TCT1 whole entry, looked up): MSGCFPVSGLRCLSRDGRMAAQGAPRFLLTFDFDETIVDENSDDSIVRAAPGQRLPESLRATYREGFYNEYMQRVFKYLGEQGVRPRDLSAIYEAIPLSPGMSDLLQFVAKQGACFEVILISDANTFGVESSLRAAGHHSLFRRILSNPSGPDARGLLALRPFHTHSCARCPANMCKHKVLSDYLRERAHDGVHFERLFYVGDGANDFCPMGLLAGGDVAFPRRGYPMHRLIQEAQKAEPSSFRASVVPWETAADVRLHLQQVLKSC
IMP-1 inh: blocks Pseudomonas aeruginosa IMP-1 metallo-beta-lactamase | purified IMP-1, nitrocefin hydrolysis, epi-absorbance fluorescence | inhibition, % at 5.6 µM | 290,000 compounds, 0.45% hits | AID 1556;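 active = inhibition above the mean plus 3 SD of all compounds in the same screening run, cut at about 4.5% in these data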;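 also: 0% = IMP-1 with DMSO and 100% = DMSO wells lacking enzyme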
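System: Purified recombinant IMP-1 metallo-beta-lactamase enzyme | Measured by: Fluorescence quenching readout, ex 480/em 530 nm | Replication: Singlicate | Incubation: 15 min preincubation plus 25 min reaction at 25 °C | Evaluation: Percent inhibition from optical density relative to buffer-blank wells | Benchmarks: DMSO with and without IMP-1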
HCV core dimer: blocks dimerization of HCV core protein; AID 1899; inhibition, % at 5 µM; 300,000 compounds, 0.33% hits; TR-FRET GST/Flag-core106 dimerization, 1536-well;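 active = inhibition above the mean of all tested compounds plus 3 SD, set per screening campaign, cut at about 45% in these data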
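Assay system: GST-tagged and Flag-tagged HCV core protein residues 1-106 / Times: compound-protein-antibody incubation 4 h at 22.5 °C / Signal: time-resolved FRET, ex 340 nm, em 617 and 671 nm / Evaluation: % inhibition based on acceptor/donor emission ratio / Benchmarks: wells lacking GST-core106 and wells with excess unlabelled core106 / Repeats: singlicate, one well per compound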
HCV NS3 hel inh: HCV NS3 helicase inhibition; inhibition, % at 10.9 µM; 290,000 compounds, 0.56% hits; NS3 helicase DNA unwinding, Cy5 molecular beacon fluorescence;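 active = inhibition above the mean of all tested compounds plus 3 SD, set per campaign, cut at about 35% in these data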;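 also: 0% = DMSO wells and 100% = thioflavine S control wells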
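test system = hepatitis C virus NS3 helicase domain fragment enzyme | reagent = annealed dual-labelled DNA beacon duplex, ATP-started | times = 1 h at 25 °C | detection = Cy5 fluorescence, 0 and 60 min reads | read-out basis = percent inhibition from t60/t0 fluorescence ratio | control set = DMSO and thioflavine S | replication = one well per compound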
SUMO HTRF inh: SUMOylation inhibition; P63279; HTRF SUMOylation assay, SAE1/SAE2 + UBC9, in vitro; inhibition, % at 35 µM; 290,000 compounds, 0.36% hits; AID 2006; in the data active = inhibition above about 50%, passing the limit was not always enough
Target sequence (P63279 whole entry, looked up): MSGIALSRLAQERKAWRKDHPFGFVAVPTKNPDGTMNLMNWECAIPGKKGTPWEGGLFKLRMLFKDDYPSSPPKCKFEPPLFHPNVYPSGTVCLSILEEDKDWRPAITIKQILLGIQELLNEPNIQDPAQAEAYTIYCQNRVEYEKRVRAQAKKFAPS
Numbers without * were called inactive; / = no result shown. Rows were chosen to be rich in hits. Some 3.1% of all compounds tested hit in one or more screens of this group.

SMILES	VIM-2 inhibitor	PHOSPHO1 inh	IMP-1 inh	HCV core dimer	HCV NS3 hel inh	SUMO HTRF inh
COCCCn1c(=O)c2sccc2n(Cc2cc(C(=O)OC)ccc2OC)c1=O	0	45	-4	-6	-5	9
CCCCN(CC)CCCNC(=O)c1cc2c(=O)[nH]c3ccccc3c2s1	11*	20	-3	-2	-10	20
COc1ccc(C2CC(=O)N3CN(Cc4ccco4)CSC3=C2C#N)cc1 (stereo unspecified)	2	58	0	-2	33	20
Cc1nc2ccc(Nc3nc4cc(S(=O)(=O)N5CCOCC5)ccc4o3)cc2s1	-3	92*	-3	3	-6	20
c1ccc(Cc2nnc3sc(-c4cccs4)nn23)cc1	-3	18	-3	7	-1	16
CCCc1nn2c(=O)cc(CSCC(=O)Nc3ccccc3OC)nc2s1	3	38	1	-7	11	8
COCCN1C(=O)Cc2c1nc(N)c1c(N)nc(N3CCN(c4ccc(F)cc4)CC3)c(C#N)c21	0	-6	-1	28	6	93*
O=C(Nc1ccc(Cl)c(Cl)c1)Nc1nnc(CSc2ccccc2)s1	-2	-7	-1	7	1	14
Cn1c(C(=O)N2CCCCCC2)cc2c(=O)n(C)c3ccccc3c21	8.2*	-2	-2	-1	-4	8
Oc1c(Cl)cc(Cl)cc1CNc1nc2ccccc2[nH]1	-2	30	1	10	-12	0
Cc1sc2nc3ccc(NCc4ccco4)nn3c(=O)c2c1C	4	31	6.2*	18	7	56*
CC(C)(Oc1ccc(CCNC(=O)c2ccc(-c3ccccc3)o2)cc1)C(=O)O	-1	1	-1	-12	13	10
Clc1ccccc1-c1nnc2sc(C3COc4ccccc4O3)nn12 (stereo unspecified)	1	80*	-3	14	-1	-4
COCc1cc(CN2CCCC2)c(O)c2ncccc12	8.2*	29	0	-5	-4	-33
Cc1cc(C(=O)CSc2nnc(Nc3ccccc3)s2)c(C)n1CC1CCCO1 (stereo unspecified)	-3	90*	-3	15	-3	4
O=C(OCC(=O)N1CCCC1=O)c1nc(Cl)c(Cl)c(Cl)c1Cl	6	43	-2	19	-3	1
COC(=O)c1c(NC(=O)Cc2cccs2)sc2c1CCCC2	1	7	4.5*	46	19	-1
COc1cc(NCCCCCCCN)c2ncccc2c1	7.8*	-23	2	-6	-11	52*
Cc1ccc(/C=C2\Oc3c(ccc(O)c3CN3CCN(C)CC3)C2=O)cc1	9.5*	-5	1	-2	-9	49
CC(C)=CCC(C)(C)/C=N/NC(N)=O	-1	30	-2	0	-2	22
CN1CCN(c2ccc(S(=O)(=O)N3CCOCC3)cc2)CC1	-4	10	-1	0	-1	7
CN1CCN(S(=O)(=O)c2cccc(C(=O)Nc3sc4c(c3C(N)=O)CCCC4)c2)CC1	-4	70*	-1	6	1	37
CC(=O)Nc1ccc(NC(=O)c2c(-c3ccccc3)noc2C)cn1	-2	13	-2	4	5	6
Cc1ccc(N=Cc2c(O)n(-c3ccc4c(c3)OCO4)c(=O)c3ccccc23)cc1	-8	19	-6	62*	19	41
CCC(CC)c1nnc(NC(=O)COc2ccc3c(C)cc(=O)oc3c2)s1	-5	28	-1	5	2	11
SMILES	VIM-2 inhibitor	PHOSPHO1 inh	IMP-1 inh	HCV core dimer	HCV NS3 hel inh	SUMO HTRF inh
O=C(C1CCN(S(=O)(=O)N2CCC3(CC2)OCCO3)CC1)N1CCN(Cc2ccccc2)CC1	-3	64*	-2	0	-4	18
CC(=O)N1c2ccc(S(=O)(=O)N3CCCC3)cc2CC1C(=O)NCc1ccc(N(C)C)cc1 (stereo unspecified)	-1	33	0	-15	10	-8
O=C(NCc1ccccn1)C1CCN(S(=O)(=O)c2cc(Cl)ccc2Cl)CC1	-2	11	1	-3	2	-2
COc1ccc2c(c1)cc(C(=O)N[C@H](C(=O)N1CCC[C@H]1C(=O)O)C(C)C)n2C	-1	13	0	-9	-8	24
CCOC(=O)C1=C(C)Nc2nc3ccccc3n2C1c1ccc(O)cc1 (stereo unspecified)	-4	24	29*	0	26	4
COc1ccc(NCc2cccnc2)cc1	3	39	1	-3	-10	3
CC(=O)N/C(=C/c1ccc(OS(=O)(=O)c2ccc(C)cc2)cc1)C(=O)NCCCO	0	-15	0	2	2	9
Cc1ccc(CNC(=O)COc2ccc(C)nc2[N+](=O)[O-])cc1	0	-2	-3	-3	18	-22
CCOCCCNC(=O)c1ccc(Br)cc1	0	-21	-2	-9	-1	5
C=CCn1c(CCc2cc(C(C)(C)C)c(O)c(C(C)(C)C)c2)n[nH]c1=S	-3	-103	-3	0	0	-5
CN1C(=O)c2cccc3c(S(=O)(=O)NCCc4ccccc4)ccc1c23	-1	26	-2	9	-4	56*
O=C(Nc1ccc(NC(=S)NC(=O)C(c2ccccc2)c2ccccc2)cc1)c1ccccc1	-1	/	-3	57*	0	/
O=C(Nc1ccc(S(=O)(=O)Nc2nccs2)cc1)c1nn(-c2ccccc2)ccc1=O	-3	24	-4	63*	30	35
C=CCn1c(-c2cccc(OCC)c2)n[nH]c1=S	0	-45	-5	6	0	-1
O=C(/C=C/c1cnc2ccccc2n1)NC12CC3CC(CC(C3)C1)C2	-2	4	-3	-3	4	-14
COc1ccc(CCNC(=S)Nc2ccc(S(=O)(=O)Nc3ncccn3)cc2)cc1OC	-1	67*	-4	-14	4	9
CN(C)S(=O)(=O)c1ccc(NC(=O)Cc2ccc(S(=O)(=O)N3CCOCC3)s2)cc1	-2	-43	-3	49*	-1	8
Nc1c(C(=O)N2CCOCC2)sc(=S)n1-c1ccccc1	-4	97*	-3	-6	-2	-6
CCC12CCCN3CCC4(C(=C(C(=O)OC)C1)Nc1ccccc14)C32 (stereo unspecified)	-4	99*	-3	/	6	20
Nc1nc(NCCCN2CCOCC2)nc(Nc2ccc(F)cc2)c1[N+](=O)[O-]	8.1*	-11	0	3	-92	0
c1csc(-c2nnc(N3CCCCCC3)c3ccccc23)c1	-2	6	-4	1	-4	2
CCOCCCNC(=O)c1cc(-c2cccnc2)nc2ccc(S(=O)(=O)N3CCC(C)CC3)cc12	-4	75*	-5	-16	-3	12
COCCNC(=O)CCCCCNS(=O)(=O)c1ccc(C)cc1	-4	11	-4	-3	2	-3
